CAL PDZ FP-1 = inhibitors of human CAL PDZ peptide binding. purified CAL PDZ, TMR-peptide fluorescence polarization, 1 h. inhibition, % at 20 µM. 0.02% of 330,000 active. AID 504414;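 active = highest replicate inhibition of at least 40%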;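 note: plate controls were DMSO neutral control wells for no effect and unlabeled competitor peptide control wells for full effect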
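System: tagged CAL PDZ domain. Schedule: 1 h room-temperature incubation prior to read. Signal: fluorescence polarization (mP). Measure: percent inhibition from loss of millipolarization.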
SR-BI uptake up = activators of SR-BI mediated HDL lipid uptake; CHO ldlA[mSR-BI] cells, DiI-HDL uptake fluorescence, 3 h; 100 = double the neutral-control signal; activation, % at 12.5 µM; 0.096% of 320,000 active; AID 504775;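 active = mean replicate activation of at least 60% and every replicate at or above 60%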;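 note: 0% = median plate neutral-control signal and 100% = twice that signal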
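Material – SR-BI-overexpressing, LDLR-lacking CHO cells · Medium – BSA-supplemented, HEPES-buffered Ham's F12, pH 7.4 · Doses – single concentration · Times – compound with DiI-HDL co-incubation, 3 h at 37 °C · Measured by – bottom-read fluorescence, 550/595 nm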
SR-BI DiI inh = inhibitors of mouse SR-BI mediated HDL lipid uptake; Q61009; ldlA[mSR-BI] CHO cells, DiI-HDL uptake fluorescence, 3 h; inhibition, % at 12.5 µM; 0.96% of 320,000 active; AID 488896;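 active = mean replicate inhibition of at least 70% and a set share of replicates each scoring 70 or more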;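 note: 0% = median of neutral control wells and 100% = median of positive control wells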
Target sequence (Q61009 whole entry, looked up): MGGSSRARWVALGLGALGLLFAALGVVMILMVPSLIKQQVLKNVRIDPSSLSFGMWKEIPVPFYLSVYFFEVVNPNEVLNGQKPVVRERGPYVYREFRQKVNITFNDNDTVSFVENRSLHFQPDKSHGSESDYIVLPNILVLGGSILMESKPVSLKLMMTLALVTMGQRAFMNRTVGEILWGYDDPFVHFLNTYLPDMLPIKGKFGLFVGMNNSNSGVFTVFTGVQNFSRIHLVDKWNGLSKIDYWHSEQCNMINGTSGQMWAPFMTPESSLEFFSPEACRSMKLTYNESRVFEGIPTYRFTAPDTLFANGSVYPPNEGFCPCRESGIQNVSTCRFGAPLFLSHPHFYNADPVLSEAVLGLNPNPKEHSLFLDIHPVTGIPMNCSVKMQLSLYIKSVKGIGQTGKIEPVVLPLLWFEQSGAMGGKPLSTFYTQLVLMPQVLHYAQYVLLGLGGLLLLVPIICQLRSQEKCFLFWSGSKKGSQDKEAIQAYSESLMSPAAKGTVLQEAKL
CAL PDZ FP-2 = inhibitors of human CAL PDZ peptide binding. inhibition, % at 24.9 µM. 0.92% of 300,000 active. Q9HD26. purified CAL PDZ, TMR-peptide fluorescence polarization, 1 h;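 active = mean inhibition of at least 30% with at least half of replicates also reaching 30%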;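 note: 0% = DMSO neutral control and 100% = excess unlabeled competitor peptide PRC23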
ATG4B inhibitor = ATG4B (human) cysteine protease inhibition. AID 504462. inhibition, % at 8.33 µM. 0.51% of 340,000 active. ATG4B cleavage of LC3-PLA2, NBD-HPC fluorescence, 1 h; in the data active = inhibition above about 40%
Numbers without * were called inactive; . = no result given; ! = not confirmed by another sample. A selection: hits, their analogues and other compounds. The true share with any hit is near 2.3%.

SMILES	CAL PDZ FP-1	SR-BI uptake up	SR-BI DiI inh	CAL PDZ FP-2	ATG4B inhibitor
CCc1ccc(N(C(=O)c2snc(C(N)=O)c2N)C(C(=O)NCC2CCCO2)c2ccco2)cc1 (stereo not given)	-3	10	-10	-2	0
C=CCc1ccccc1OCC(=O)N/N=C/c1ccc(OC(C)=O)cc1OC(C)=O	-1	0	0	2	31
COc1ccc(NC(=S)N2CCc3ccccc32)cc1OC	0	-13	13	-3	9
Cc1cc(C)cc(C(=O)Nc2nc3ccccc3[nH]2)c1	-2	-22	22	-6	-4
O=C(N1CCN(Cc2ccc3c(c2)OCO3)CC1)C(Cl)(Cl)Cl	1	-8	8	-3	-3
O=C(Nc1cccnc1)/C(N=Nc1ccc(Cl)c(C(F)(F)F)c1)=C(\O)c1ccccc1	-2	-77	77*	2	4
Cc1ccc(NC(=O)CCCc2ccccc2)c([N+](=O)[O-])c1	.	-17	17	33*	1
COc1cc(N/N=C(\C)c2ccc(O)c(C)c2)nc(-c2ccccc2)n1	0	-92	92*	-1	2
CN(C(=O)COC(=O)c1ccccc1Nc1ccccc1)c1c(N)n(Cc2ccccc2)c(=O)[nH]c1=O	-2	-72	72*	-3	-4
O=C(NCCc1ccccc1)C1CCC(CNS(=O)(=O)c2ccc(F)cc2)CC1 (stereo not given)	0	17	-17	41*	-10
O=C(Nc1ccc2c(c1)OCO2)c1cc(-c2cccnc2)nc2ccccc12	0	-45	45	40*	-12
CCOC(=O)C1CCCN(C(=O)c2ccc(S(=O)(=O)Nc3ccccc3OC)cc2)C1 (stereo not given)	0	.	.	-3	-10
COC(CNC(=O)C1CCC(CNS(=O)(=O)c2c(C)cc(C)cc2C)CC1)OC (stereo not given)	0	.	.	-1	-8
O=C(Nc1ccnn1C1CCN(C(=O)Cc2ccccc2F)CC1)C1CC1	-2	22	-22	-1	23
OC1(c2ccc3ccccc3c2)CCN(Cc2ccccc2)C1 (stereo not given)	-1	34	-34	38*	-7
COc1cc(/C=N/N2C(=O)CSC2=S)cc(Br)c1O	-9	.	.	53*	13
CC1CCC(CC(=O)O)(C(=O)O)CC1 (stereo not given)	0	-5	5	-8	-6
CC(=O)c1cccc(NC(=O)NNC(=O)c2ccc3ccccc3c2)c1	-7	22	-22	-12	-3
Cc1ccc(NC(=S)N(CCCN2CCCC2)Cc2cccn2Cc2ccc(Cl)cc2)cc1C	-2	-13	13	79*	-5
O=C(N/N=C/c1ccc([N+](=O)[O-])cc1)c1cccc(N2CCCC2=O)c1	-1	-63	63	-6	-11
C=CCOC(=O)c1ccccc1C(=O)OCC1CO1 (stereo not given)	0	17	-17	-4	-6
Cc1nc2ccc(NS(=O)(=O)c3ccc(F)c(C)c3)cc2[nH]1	-1	6	-6	1	-4
COc1ccc([N+](=O)[O-])cc1NC(=S)NC(NC(=O)C(c1ccccc1)c1ccccc1)C(Cl)(Cl)Cl (stereo not given)	-1	-87	87*	-4	-12
C=CCOc1ccc(C2C(C(=O)c3ccco3)=C(O)C(=O)N2CCCN(CC)CC)cc1 (stereo not given)	-2	42	-42	0	-1
COC(=O)C1=CN(Cc2ccc(OC)c(OC)c2)C=C(C(=O)OC)C1c1cccc(F)c1	-15	-6	6	58*	0
SMILES	CAL PDZ FP-1	SR-BI uptake up	SR-BI DiI inh	CAL PDZ FP-2	ATG4B inhibitor
Cc1ccc(-c2cc(C(=O)N/N=C/c3ccccc3O)n[nH]2)o1	-4	-83	83*	-3	-11
COc1ccc(CNC(=O)C(=O)c2cn(CC(=O)N3CCCC3)c3ccccc23)cc1	0	-46	46	-3	-4
Cc1ccc(-c2c(C(=O)N/N=C/c3sccc3C)nnn2-c2nonc2N)cc1	-3	-85	85*	-5	-8
COc1ccc(-c2nnc(SCc3ccccc3F)o2)cc1	0	14	-14	0	25
CCOc1ccc(CCNC(=O)CCCn2c(=O)c3cccn3c3cccnc32)cc1OCC	-2	-76	76*	-7	4
COc1cc(Cl)c(C)cc1NC(=O)CSc1cc(Cl)ccc1Cl	-1	-82	82*	-2	26
O=C(OCC(=O)N1CCCc2ccccc21)c1cc(S(=O)(=O)N2CCOCC2)ccc1O	0	-28	28	65*	3
CCOc1cc(N2CCOCC2)c(OCC)cc1NC(=O)CN1C(=O)NC(CC)(c2ccc(F)cc2)C1=O (stereo not given)	0	-21	21	-1	-7
COc1ccccc1Nc1ncc(C(=O)N2CCC(C(N)=O)CC2)c2ccccc12	.	-18	18	-25	-1
O=c1[nH]c(NC2CCCCC2)c([N+](=O)[O-])c(=O)[nH]1	0	16	-16	-2	8
COc1cccc(CNC(=O)CCn2c(=O)c3cccn3c3cccnc32)c1	-1	-33	33	-4	-4
Cc1cc(=O)[nH]c2cc(O)ccc12	-2	42	-42	-1	-8
CC[C@H](C)[C@H](NC(=O)OCc1ccccc1)C(=O)OCC(=O)Nc1ccc(N2CCOCC2)cc1	0	-55	55	.	-4
O=C(CCNS(=O)(=O)c1ccc(Br)cc1)NC1CCC(O)CC1 (stereo not given)	0	35	-35	4	3
C[C@H](NC(=O)c1ccco1)C(=O)OCC(=O)N1CC(=O)Nc2ccccc21	0	-10	10	3	3
COc1ccnc(Oc2ccccc2)c1C(=O)N/C=N/OCc1ccccc1F	.	7	-7	-8	3
O=C(Nc1ccc2c(c1)CN(Cc1ccc(CO)o1)CC2)c1ccc(C(F)(F)F)cc1	-2	-54	54	-2	12
Cc1c(NS(=O)(=O)c2cc(C(=O)NCc3cccc(Cl)c3)ccc2Cl)c(=O)n(-c2ccccc2)n1C	-2	6	-6	0	7
CCc1ccc(NC(=S)NCc2ccccc2)cc1	-1	17	-17	49*	-7
Cc1cc(C)nc(NC(=S)Nc2cccc(F)c2)c1	0	-4	4	65*	4
COc1cccc(NC(=O)CN2C(=O)NC3(CCc4ccccc43)C2=O)c1 (stereo not given)	-2	.	-4	73*	0
CC(=O)c1cccc(NC(=O)c2ccc3ccccc3c2)c1	-4	-72	72*	-7	-8
CCOc1cc(C(=O)N2CCCN(C)CC2)cc(OCC)c1OCC	-1	25	-25	-1	3
CCOc1ccc(Cn2c(=O)sc3ccccc32)cc1OC	-2	-18	18	66*	0
